Data: ChEMBL document CHEMBL1781932 (J Med Chem, 2011)
≈ marks a conversion by molar mass, not a printed value.

Tests used:
Assay type in all cases: functional
[1] = system: Streptococcus pneumoniae; test: Antimicrobial activity against tetracycline-susceptible Streptococcus pneumoniae isolate 106 by CLSI dilution method
Method in brief: (§1)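 Broth microdilution per CLSI in fresh cation-adjusted Mueller Hinton broth, kept at 4 °C before testing, with defibrinated horse blood added as appropriate. Strains were from ATCC. MIC in µg/mL. Runs were accepted when comparator antibiotics against ATCC quality-control strains fell within recommended ranges.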

[2] = system: Staphylococcus aureus; test: Antimicrobial activity against tetracycline-resistant Staphylococcus aureus isolate 158 harboring tetK gene by CLSI dilution method
[3] = system: Enterococcus faecalis; test: Antimicrobial activity against tetracycline-resistant Enterococcus faecalis isolate 159 harboring […] gene by CLSI dilution method
[4] = system: Klebsiella pneumoniae; test: Antimicrobial activity against tetracycline-susceptible Klebsiella pneumoniae isolate 109 by CLSI dilution method; method in brief: as §1
[5] = system: Klebsiella pneumoniae; test: Antimicrobial activity against tetracycline-resistant Klebsiella pneumoniae isolate 153 harboring tetA gene by CLSI dilution method
[6] = system: Enterobacter cloacae; test: Antimicrobial activity against tetracycline-susceptible Enterobacter cloacae isolate 108 by CLSI dilution method; method in brief: as §1
[7] = system: Enterococcus faecalis; test: Antimicrobial activity against tetracycline-susceptible Enterococcus faecalis isolate 103 by CLSI dilution method; method in brief: as §1
[8] = system: Staphylococcus aureus; test: Antimicrobial activity against tetracycline-susceptible Staphylococcus aureus isolate 101 by CLSI dilution method
[9] = system: Acinetobacter baumannii; test: Antimicrobial activity against tetracycline-susceptible Acinetobacter baumannii isolate 110 by CLSI dilution method; method in brief: as §1
[10] = system: Streptococcus pneumoniae; test: Antimicrobial activity against tetracycline-resistant Streptococcus pneumoniae isolate 160 harboring tetM gene by CLSI dilution method
[11] = system: Pseudomonas aeruginosa; test: Antimicrobial activity against tetracycline-susceptible Pseudomonas aeruginosa isolate 111 by CLSI dilution method; method in brief: as §1
[12] = system: Escherichia coli; test: Antimicrobial activity against tetracycline-resistant Escherichia coli isolate 155 harboring tetA gene by CLSI dilution method
[13] = system: Escherichia coli; test: Antimicrobial activity against tetracycline-susceptible Escherichia coli isolate 107 by CLSI dilution method; method in brief: as §1
[14] = system: Staphylococcus aureus; test: Antimicrobial activity against methicillin-, tetracycline-resistant Staphylococcus aureus isolate 161 harboring tetM gene by CLSI dilution method

SMILES	MIC [1]	MIC [2]	MIC [3]	MIC [4]	MIC [5]	MIC [6]	MIC [7]	MIC [8]	MIC [9]	MIC [10]	MIC [11]	MIC [12]	MIC [13]	MIC [14]
CN(C)Cc1ccc2c(F)c3c(c(O)c2c1)C(=O)C1=C(O)[C@]2(O)C(=O)C(C(N)=O)=C(O)[C@@H](N(C)C)[C@@H]2C[C@@H]1C3	0.0156 µg/mL (≈ 0.0289 µM)	0.25 µg/mL (≈ 0.463 µM)	1 µg/mL (≈ 1.85 µM)	2 µg/mL (≈ 3.71 µM)	4 µg/mL (≈ 7.41 µM)	4 µg/mL (≈ 7.41 µM)	0.25 µg/mL (≈ 0.463 µM)	0.5 µg/mL (≈ 0.927 µM)	0.5 µg/mL (≈ 0.927 µM)	8 µg/mL (≈ 14.8 µM)	32 µg/mL (≈ 59.3 µM)	4 µg/mL (≈ 7.41 µM)		
CN(C)C1CN(Cc2ccc3cc4c(c(O)c3c2)C(=O)C2=C(O)[C@]3(O)C(=O)C(C(N)=O)=C(O)[C@@H](N(C)C)[C@@H]3C[C@@H]2C4)C1	0.0625 µg/mL (≈ 0.108 µM)	1 µg/mL (≈ 1.73 µM)			8 µg/mL (≈ 13.9 µM)		1 µg/mL (≈ 1.73 µM)	2 µg/mL (≈ 3.47 µM)	4 µg/mL (≈ 6.94 µM)	1 µg/mL (≈ 1.73 µM)	> 32 µg/mL	16 µg/mL (≈ 27.7 µM)		
CN(C)[C@@H]1C(O)=C(C(N)=O)C(=O)[C@@]2(O)C(O)=C3C(=O)c4c(cc5ccc(CN6CC(C#N)C6)cc5c4O)C[C@H]3C[C@@H]12	0.25 µg/mL (≈ 0.448 µM)	1 µg/mL (≈ 1.79 µM)	4 µg/mL (≈ 7.16 µM)	8 µg/mL (≈ 14.3 µM)	32 µg/mL (≈ 57.3 µM)		1 µg/mL (≈ 1.79 µM)	1 µg/mL (≈ 1.79 µM)		1 µg/mL (≈ 1.79 µM)	> 32 µg/mL	> 32 µg/mL	4 µg/mL (≈ 7.16 µM)	2 µg/mL (≈ 3.58 µM)
COc1c2c(c(O)c3cc(CNC(C)(C)C)ccc13)C(=O)C1=C(O)[C@]3(O)C(=O)C(C(N)=O)=C(O)[C@@H](N(C)C)[C@@H]3C[C@@H]1C2	0.0156 µg/mL (≈ 0.0269 µM)	0.25 µg/mL (≈ 0.431 µM)			8 µg/mL (≈ 13.8 µM)		0.25 µg/mL (≈ 0.431 µM)	0.25 µg/mL (≈ 0.431 µM)	2 µg/mL (≈ 3.45 µM)	0.5 µg/mL (≈ 0.863 µM)	16 µg/mL (≈ 27.6 µM)	8 µg/mL (≈ 13.8 µM)	1 µg/mL (≈ 1.73 µM)	
COc1c2c(c(O)c3cc(CN(C)C)ccc13)C(=O)C1=C(O)[C@]3(O)C(=O)C(C(N)=O)=C(O)[C@@H](N(C)C)[C@@H]3C[C@@H]1C2	0.0156 µg/mL (≈ 0.0283 µM)	0.25 µg/mL (≈ 0.453 µM)		4 µg/mL (≈ 7.25 µM)			0.25 µg/mL (≈ 0.453 µM)	0.25 µg/mL (≈ 0.453 µM)	1 µg/mL (≈ 1.81 µM)	0.25 µg/mL (≈ 0.453 µM)	32 µg/mL (≈ 58 µM)	8 µg/mL (≈ 14.5 µM)		2 µg/mL (≈ 3.63 µM)
COc1c2c(c(O)c3cc(F)ccc13)C(=O)C1=C(O)[C@]3(O)C(=O)C(C(N)=O)=C(O)[C@@H](N(C)C)[C@@H]3C[C@@H]1C2		0.125 µg/mL (≈ 0.244 µM)		32 µg/mL (≈ 62.4 µM)	> 32 µg/mL	> 32 µg/mL	0.5 µg/mL (≈ 0.976 µM)	0.125 µg/mL (≈ 0.244 µM)	1 µg/mL (≈ 1.95 µM)	8 µg/mL (≈ 15.6 µM)	> 32 µg/mL	16 µg/mL (≈ 31.2 µM)	16 µg/mL (≈ 31.2 µM)	0.5 µg/mL (≈ 0.976 µM)
CN(C)Cc1cccc2c(O)c3c(cc12)C[C@H]1C[C@H]2[C@H](N(C)C)C(O)=C(C(N)=O)C(=O)[C@@]2(O)C(O)=C1C3=O	0.25 µg/mL (≈ 0.479 µM)	0.5 µg/mL (≈ 0.959 µM)	32 µg/mL (≈ 61.4 µM)		> 32 µg/mL	> 32 µg/mL	1 µg/mL (≈ 1.92 µM)	1 µg/mL (≈ 1.92 µM)	16 µg/mL (≈ 30.7 µM)	2 µg/mL (≈ 3.83 µM)	> 32 µg/mL	> 32 µg/mL	4 µg/mL (≈ 7.67 µM)	
CN(C)[C@@H]1C(O)=C(C(N)=O)C(=O)[C@@]2(O)C(O)=C3C(=O)c4c(cc5c(CN6CCC6)cccc5c4O)C[C@H]3C[C@@H]12	0.25 µg/mL (≈ 0.469 µM)	0.5 µg/mL (≈ 0.937 µM)		16 µg/mL (≈ 30 µM)	> 32 µg/mL		2 µg/mL (≈ 3.75 µM)	1 µg/mL (≈ 1.87 µM)	32 µg/mL (≈ 60 µM)	2 µg/mL (≈ 3.75 µM)	> 32 µg/mL	> 32 µg/mL	8 µg/mL (≈ 15 µM)	4 µg/mL (≈ 7.5 µM)
CN(C)[C@@H]1C(O)=C(C(N)=O)C(=O)[C@@]2(O)C(O)=C3C(=O)c4c(cc5c(N)cccc5c4O)C[C@H]3C[C@@H]12	2 µg/mL (≈ 4.17 µM)	2 µg/mL (≈ 4.17 µM)		> 32 µg/mL	> 32 µg/mL	> 32 µg/mL	4 µg/mL (≈ 8.34 µM)	2 µg/mL (≈ 4.17 µM)	8 µg/mL (≈ 16.7 µM)		> 32 µg/mL	> 32 µg/mL	> 32 µg/mL	4 µg/mL (≈ 8.34 µM)
CN(C)[C@@H]1C(O)=C(C(N)=O)C(=O)[C@@]2(O)C(O)=C3C(=O)c4c(cc5cc(N)ccc5c4O)C[C@H]3C[C@@H]12	2 µg/mL (≈ 4.17 µM)			> 32 µg/mL	> 32 µg/mL	> 32 µg/mL	4 µg/mL (≈ 8.34 µM)		16 µg/mL (≈ 33.4 µM)	8 µg/mL (≈ 16.7 µM)	> 32 µg/mL	> 32 µg/mL	> 32 µg/mL	
CN(C)[C@@H]1C(O)=C(C(N)=O)C(=O)[C@@]2(O)C(O)=C3C(=O)c4c(cc5ccc(CN6CCC6)cc5c4O)C[C@H]3C[C@@H]12	0.125 µg/mL (≈ 0.234 µM)	0.5 µg/mL (≈ 0.937 µM)	4 µg/mL (≈ 7.5 µM)	4 µg/mL (≈ 7.5 µM)	8 µg/mL (≈ 15 µM)		0.5 µg/mL (≈ 0.937 µM)	0.5 µg/mL (≈ 0.937 µM)		0.25 µg/mL (≈ 0.469 µM)	32 µg/mL (≈ 60 µM)	8 µg/mL (≈ 15 µM)	1 µg/mL (≈ 1.87 µM)	2 µg/mL (≈ 3.75 µM)
CN(C)CCOc1c2c(c(O)c3cc(CN4CCC4)ccc13)C(=O)C1=C(O)[C@]3(O)C(=O)C(C(N)=O)=C(O)[C@@H](N(C)C)[C@@H]3C[C@@H]1C2	1 µg/mL (≈ 1.61 µM)	4 µg/mL (≈ 6.44 µM)		32 µg/mL (≈ 51.6 µM)	> 32 µg/mL	16 µg/mL (≈ 25.8 µM)	8 µg/mL (≈ 12.9 µM)	4 µg/mL (≈ 6.44 µM)	> 32 µg/mL	2 µg/mL (≈ 3.22 µM)	> 32 µg/mL	> 32 µg/mL	8 µg/mL (≈ 12.9 µM)	8 µg/mL (≈ 12.9 µM)
CNC(=O)Oc1c2c(c(O)c3cc(CN4CCC4)ccc13)C(=O)C1=C(O)[C@]3(O)C(=O)C(C(N)=O)=C(O)[C@@H](N(C)C)[C@@H]3C[C@@H]1C2	1 µg/mL (≈ 1.65 µM)			> 32 µg/mL	> 32 µg/mL	> 32 µg/mL	8 µg/mL (≈ 13.2 µM)	8 µg/mL (≈ 13.2 µM)	> 32 µg/mL	4 µg/mL (≈ 6.59 µM)	> 32 µg/mL	> 32 µg/mL	32 µg/mL (≈ 52.8 µM)	
CCCN(CCC)c1c2c(c(O)c3cc(CN4CCC4)ccc13)C(=O)C1=C(O)[C@]3(O)C(=O)C(C(N)=O)=C(O)[C@@H](N(C)C)[C@@H]3C[C@@H]1C2	0.125 µg/mL (≈ 0.198 µM)	0.5 µg/mL (≈ 0.79 µM)	4 µg/mL (≈ 6.32 µM)	> 32 µg/mL	> 32 µg/mL	> 32 µg/mL	0.5 µg/mL (≈ 0.79 µM)	0.5 µg/mL (≈ 0.79 µM)	8 µg/mL (≈ 12.6 µM)	0.5 µg/mL (≈ 0.79 µM)	> 32 µg/mL	> 32 µg/mL	32 µg/mL (≈ 50.6 µM)	
CN(C)[C@@H]1C(O)=C(C(N)=O)C(=O)[C@@]2(O)C(O)=C3C(=O)c4c(cc5ccccc5c4O)C[C@H]3C[C@@H]12	0.25 µg/mL (≈ 0.538 µM)						0.5 µg/mL (≈ 1.08 µM)	1 µg/mL (≈ 2.15 µM)	8 µg/mL (≈ 17.2 µM)	0.25 µg/mL (≈ 0.538 µM)	> 32 µg/mL	> 32 µg/mL	> 32 µg/mL	1 µg/mL (≈ 2.15 µM)
